Compounds with a hit are over-represented: about 4.1% of the library has one in this group of screens.
MPTP inh: permeability transition pore inhibition; inhibition, % at 10 µM; isolated mouse mitochondria, Ca2+ swelling absorbance, 30 min; 360,000 compounds, 1.4% hits; AID 602449;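 active = inhibition of 50% or more, scaled per plate between neutral and stimulator controls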;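 note: 0% = DMSO wells given calcium and 100% = 1 mM EGTA wells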
ATG4B inh: inhibitors of human ATG4B cysteine protease; Q9Y4P1; ATG4B cleavage of LC3-PLA2, NBD-HPC fluorescence, 1 h; inhibition, % at 8.33 µM; 340,000 compounds, 0.51% hits; in the data active = inhibition above about 40%
MC4R antagonist: antagonists of human melanocortin 4 receptor (MC4R); P32245; MC4R-expressing cells, MTII-stimulated cAMP, LANCE TR-FRET; inhibition, % at 6.5 µM; 360,000 compounds, 0.48% hits; AID 540295;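 active = inhibition above its plate's cutoff, the mean of tested wells on that plate plus 3 SD, cut at about 29% in these data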;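 note: 0% = Melanotan II alone and 100% = Melanotan II plus saturating MCL0020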
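material = U2OS cells stably expressing human melanocortin 4 receptor (MC4R) | also added = Melanotan II challenge | dosing = single nominal compound dose of 6.5 µM | detection = TR-FRET with Eu-cAMP and labeled anti-cAMP, 671 nm | replication = singlicate | timing = compound 30 min, challenge 1 h, detection 1 h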
SMARCA2 activ: increases SMARCA2 function in MMTV reporter cells; activation, % at 9.1 µM; 370,000 compounds, 1% hits; MG213 cells, MMTV-luciferase reporter, dexamethasone, overnight; AID 652017; in the data active = activation above about 7.8%;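 note: 0% = vehicle wells and 100% = reference activator wells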
MC4R barr agon: agonists of human melanocortin 4 receptor (MC4R) beta-arrestin; P32245; U2OS MC4R beta-arrestin complementation, luminescence; percent of melanotan II response, DMSO zero; activation, % at 8.9 µM; 360,000 compounds, 0.98% hits; AID 540308;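 active = activation above a per-plate cutoff, the mean activation of sample wells on that plate plus 3 SD, cut at about 8% in these data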
MC4R barr conf: human MC4R beta-arrestin agonism confirmation | activation, % at 8.9 µM | AID 602192 | U2OS MC4R beta-arrestin recruitment, luminescence; scaled DMSO 0%, Melanotan II 100% | 2,400 compounds, 31% hits | shares compounds with MC4R barr agon;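 active = mean activation across replicates above the hit cutoff set in the earlier primary screen, cut at about 8% in these data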
MOR DOR agonist: OPRM1-OPRD1 heterodimer agonism counter-screen. U2OS PathHunter beta-arrestin, beta-gal luminescence; percent of deltorphin B response, DMSO zero. shares compounds with MC4R barr agon. activation, % at 9.2 µM. AID 602194. 2,400 compounds, 5.8% hits;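 active = mean activation across replicates exceeds the hit threshold derived in the earlier primary screen, cut at about 18% in these data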;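 note: 100% = deltorphin B at 0.9 µM final and 0% = DMSO alone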
Target sequence (P35372 whole entry, looked up): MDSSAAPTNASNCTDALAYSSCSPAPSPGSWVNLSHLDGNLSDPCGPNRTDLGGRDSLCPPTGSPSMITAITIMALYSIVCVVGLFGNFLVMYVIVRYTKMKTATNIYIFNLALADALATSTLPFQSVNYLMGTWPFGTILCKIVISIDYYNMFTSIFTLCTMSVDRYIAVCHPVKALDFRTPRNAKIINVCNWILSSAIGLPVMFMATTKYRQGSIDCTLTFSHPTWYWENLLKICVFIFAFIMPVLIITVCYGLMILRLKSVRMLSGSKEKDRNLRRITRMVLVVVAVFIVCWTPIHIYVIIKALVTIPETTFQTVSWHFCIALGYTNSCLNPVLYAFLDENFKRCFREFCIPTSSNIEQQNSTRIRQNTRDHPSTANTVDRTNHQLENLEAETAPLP
Target sequence (P41143 whole entry, looked up): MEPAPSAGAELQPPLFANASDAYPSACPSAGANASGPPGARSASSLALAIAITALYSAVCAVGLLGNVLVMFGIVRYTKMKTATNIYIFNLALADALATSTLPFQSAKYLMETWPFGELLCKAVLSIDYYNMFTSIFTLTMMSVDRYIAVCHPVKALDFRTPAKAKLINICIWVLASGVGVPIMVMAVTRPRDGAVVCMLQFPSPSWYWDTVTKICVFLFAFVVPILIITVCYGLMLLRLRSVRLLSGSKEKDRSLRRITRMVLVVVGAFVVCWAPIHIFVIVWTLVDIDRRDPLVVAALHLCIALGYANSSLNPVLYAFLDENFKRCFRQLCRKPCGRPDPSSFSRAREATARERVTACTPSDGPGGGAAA
Numbers without * were called inactive; nt = no result shown.

SMILES | MPTP inh | ATG4B inh | MC4R antagonist | SMARCA2 activ | MC4R barr agon | MC4R barr conf | MOR DOR agonist
CNc1cnc(-c2cccc(C(=O)N3CCOCC3)c2)cn1 | 0 | nt | 7 | -3 | -1 | nt | nt
Cc1sc2nc(SCC(=O)NCc3ccco3)n(CCc3ccccc3)c(=O)c2c1C | 1 | 17 | 4 | 0 | 48* | 0 | 38*
COc1ccc(-n2cccc2/C=C2/NC(=O)N(c3cccc(Cl)c3)C2=O)cc1 | 1 | -7 | 2 | 0 | 14* | 2 | 2
O=C(NC1CCCCN(Cc2cccc(C(F)(F)F)c2)C1=O)c1cccc(C(F)(F)F)c1 (centres undefined) | nt | nt | nt | -2 | nt | nt | nt
COc1ccc(S[C@]2(C(=O)N(C)C)CC(=O)N(S(=O)(=O)c3ccc(F)cc3)[C@@H]2c2ccc(OC)cc2)cc1 | nt | nt | nt | -4 | nt | nt | nt
CC(C)c1ccc(NC(=O)COC(=O)/C=C/c2cccc(Br)c2)cc1 | -1 | 3 | -2 | -2 | 11* | 5 | 3
Cc1ccnc(SCC(=O)Nc2oc(-c3ccccc3)c(-c3ccccc3)c2C#N)n1 | -1 | 6 | 1 | -2 | 17* | -1 | 4
CC(C)CN(CC(C)C)C(=O)c1ccc2c(c1)NC(=O)C(C)(C)O2 | nt | nt | nt | -3 | nt | nt | nt
Cc1ccccc1-c1nc(-c2ccc(NC(=O)c3ccc4c(c3)OCO4)cc2)no1 | 8 | -3 | 15 | 1 | 23* | 17* | 4
COC(=O)C1CN(Cc2ccc(OC)cc2)CCS(=O)(=O)N1Cc1ccc(Cl)cc1 (centres undefined) | nt | nt | nt | -2 | nt | nt | nt
CCOc1ccc(C(=O)OCC(=O)Nc2ccc(SC(F)F)cc2)cc1OCC | 2 | -5 | 2 | -1 | 19* | 3 | 5
N=c1n(CCN2CCCCC2)c2ccccc2n1CC(=O)c1cccc([N+](=O)[O-])c1 | 4 | -6 | -4 | 8.6* | 11* | 5 | nt
COc1cccc(Nc2nc(-c3ccccc3O)nc3ccccc23)c1 | 4 | -10 | 9 | -2 | 17* | 1 | 4
Cc1cc(C)nc(SCC(=O)Nc2ncc(Cc3cccc(Cl)c3)s2)n1 | 2 | -15 | 2 | -1 | 16* | 8 | 3
NC(Cc1ccc(C(F)(F)F)cc1)c1csc(Nc2ccc(C(=O)NCc3ccco3)cn2)n1 (centres undefined) | 2 | nt | 11 | -7 | 16* | 32* | 13
O=C(CN1C(=O)c2cccnc2Oc2ccc(Cl)cc21)Nc1ccccc1F | -2 | 4 | 9 | 5 | -2 | nt | nt
Cc1ccc(C2=Nc3ccccc3N=C(c3ccco3)C2)c(O)c1 | -4 | -1 | 7 | 1 | 17* | 4 | 3
O=C(Cc1ccccc1)N1CCc2ccccc21 | -2 | 2 | 0 | 4 | -2 | nt | nt
Cc1nn(-c2ccccc2)c(N2CCCC2)c1/C=N/NC(=S)Nc1ccccc1F | 2 | -10 | 1 | 2 | 14* | 3 | 2
Nc1c(C(=O)Nc2cccc(F)c2)nnn1-c1ccc2c(c1)OCCO2 | 1 | 4 | 9 | 4 | 11* | 1 | 6
O=C(Cc1c[nH]c2ccccc12)Nc1ccc(Nc2cccnc2)c(-c2cc(F)cc(F)c2)c1 | nt | nt | nt | 2 | nt | nt | nt
CCCn1c(=S)[nH]c2cc(C(=O)N3CCc4ccccc4C3)ccc2c1=O | 5 | 32 | 9 | -5 | 12* | -3 | 3
CSc1ccc(/C=C/C(=O)OCC(=O)c2ccc[nH]2)cc1 | 0 | 5 | 5 | -2 | 22* | -1 | 6
COc1ccccc1C(=O)O/N=C1/CCCc2c1ccc(OC)c2[N+](=O)[O-] | -2 | -1 | -1 | -2 | 20* | 6 | 9
Cc1ccc(-c2nc3ncccc3o2)cc1NC(=O)c1ccc2c(c1)OCO2 | 0 | -2 | 10 | 3 | 1 | nt | nt
SMILES | MPTP inh | ATG4B inh | MC4R antagonist | SMARCA2 activ | MC4R barr agon | MC4R barr conf | MOR DOR agonist
O=C(c1nn(-c2ccccc2)c(=O)c2ccccc12)N1CCN(c2ccccn2)CC1 | -3 | 5 | 6 | -3 | -2 | nt | nt
COc1cccc2cc(C(=O)c3ccc([N+](=O)[O-])cc3)oc12 | 0 | 8 | 5 | 0 | 20* | 0 | 6
CC(C)C(C#CC1CC1)NCc1ccc2c(c1)OCO2 (centres undefined) | nt | nt | nt | 3 | nt | nt | nt
COC(=O)[C@H](C(C)C)N(CCc1cn(CC2CCCCC2)nn1)S(=O)(=O)c1ccccc1Br | nt | nt | nt | -5 | nt | nt | nt
NNC(=O)Nc1cccc(C(F)(F)F)c1 | 1 | -23 | 0 | -1 | 0 | nt | nt
Cc1cc(/C=N/n2cnnc2)c(C)n1-c1ccccc1 | -4 | 9 | -7 | 2 | -1 | nt | nt
O=C(C[C@H]1C(=O)N(c2ccccc2)C[C@@H]1Cc1ccccc1)Nc1ccc(Br)cc1 | 2 | nt | 10 | 3 | 14* | 1 | 4
CC(C)c1ccc(NC(=O)Cn2ncn3c(cc4ccccc43)c2=O)cc1 | 2 | -9 | 4 | -1 | 12* | 2 | 8
O=C(O)c1cn(Cc2ccccc2)c2ccccc2c1=O | 1 | 0 | 7 | 3 | -1 | nt | nt
Cc1ccc(-c2c(C(=O)NC3CCCC3)oc(=O)c3ccccc23)cc1 | nt | nt | nt | -4 | nt | nt | nt
O=C(CCCOC(=O)c1ccc(O)cc1O)c1ccc(Br)cc1 | 6 | -2 | 5 | -3 | 10* | 8.7* | 7
O=C(N=Nc1c(O)n(Cc2ccccc2)c2ccccc12)c1cc2ccccc2cc1O | 2 | -1 | -6 | 3 | 16* | 19* | 16
COC(=O)[C@]12C[C@H](CC(=O)NCc3ccc(C)o3)C(=O)N(Cc3ccccc3)C1=C[C@H](C(C)(C)C)O[C@@H]2C | nt | nt | nt | -6 | nt | nt | nt
O=[N+]([O-])c1ccc(COc2ccc(-c3[nH]ncc3-c3ccccc3)c(O)c2)cc1 | 25 | -6 | 4 | -4 | 5 | nt | nt
C[C@@H]1CCN(C2CC2)S(=O)(=O)c2ccc(N3CC[C@@H](O)C3)cc2O1 | nt | nt | nt | -2 | nt | nt | nt
C=CCN=C1NC(CCc2ccccc2)C(C(=O)OC)=C(C)N1C (centres undefined) | nt | nt | nt | -3 | nt | nt | nt
COC(=O)c1ccc2c(=O)[nH]c(CSc3nc(-c4ccc(F)cc4)cs3)nc2c1 | 3 | -3 | 14 | -2 | 10* | -1 | 1
O=C(c1ccc(COc2ccccc2Br)o1)N1N=C(C(F)F)CC1(O)C(F)F (centres undefined) | 7 | 22 | 13 | -1 | 15* | 8 | 11
COc1ccc2c(c1)CCCC2NS(=O)(=O)OCC(Cl)(Cl)Cl (centres undefined) | 3 | 2 | 9 | 0 | 10* | 3 | 10

Source: PubChem BioAssay (several laboratories)
